The target in experiment [1] is Neuronal acetylcholine receptor subunit alpha-7 (Rattus norvegicus) (UniProt Q05941). In words: Displacement of [3H]methyllycaconitine from alpha7 nAChR in rat brain membrane at 100 nM. It is filed as cell membranes. In short, it runs like this: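 Whole rat brain membranes, [3H]MLA binding at 2.5 nM radioligand; nonspecific binding defined with 10 μM nicotine. Analogue tested at a 100 nM probe concentration. Inhibition expressed as percent of radioligand binding without analogue. At least three independent experiments, each in duplicate.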
A general note: In a radioligand displacement assay an active substance lowers the binding of a labelled ligand.

In experiment [2] the target is Neuronal acetylcholine receptor; alpha4/beta2 (Rattus norvegicus) (UniProt P09483+P12390). Description: Displacement of [3H]nicotine from alpha4beta2 nAChR in rat brain membrane at 100 nM. The format is cell membranes. In short, it runs like this: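 Whole rat brain membranes, [3H]nicotine binding at 3 nM radioligand; nonspecific binding defined with 10 μM […]. Analogue tested at a 100 nM probe concentration. Inhibition expressed as percent of radioligand binding without analogue. At least three independent experiments, each in duplicate.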

The species named for experiment [3] is Rattus norvegicus. In words: Inhibition of nAChR-mediated nicotine-evoked [3H]DA release in superfused rat striatal slices at 100 nM. In short, it runs like this: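 Rat striatal slices, preloaded with [3H]DA, superfused 36 min with or without 100 nM analogue, then 36 min more with 10 μM S(-)-nicotine added. Inhibition expressed as percent of the nicotine-evoked [3H]DA overflow without analogue. At least three independent experiments, each in duplicate.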

Experiment [4] in a line: Inhibition of nAChR-mediated nicotine-evoked [3H]DA release in superfused rat striatal slices. The method, boiled down: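 Superfused rat striatal slices, [3H]DA overflow evoked by 10 μM S(-)-nicotine after 36 min analogue pre-exposure, superfusion continued 36 min. Full concentration range 1 nM to 10 μM. IC50 from iterative nonlinear least-squares curve fitting; 4–5 independent experiments, each in duplicate.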

The target in experiment [5] is Neuronal acetylcholine receptor subunit alpha-7 (Rattus norvegicus, UniProt Q05941). In words: Displacement of [3H]methyllycaconitine from alpha7 nAChR in rat brain membrane. The format is cell membranes.

A word on the inhibition: it is the relative decrease from the control value, in per cent. A low value points to a weak effect. Usually IC50 stands for the concentration needed to halve the response being measured. Low values mean higher potency, high ones lower potency. By Ki is commonly meant a dissociation constant, usually derived from enzyme kinetics or from competition with a known ligand. Read a low Ki as a stronger hold on the target.

Where only a bound is given, the exact number is not on record here.

Chain of Neuronal acetylcholine receptor subunit alpha-7 (Rattus norvegicus) (Q05941 whole entry): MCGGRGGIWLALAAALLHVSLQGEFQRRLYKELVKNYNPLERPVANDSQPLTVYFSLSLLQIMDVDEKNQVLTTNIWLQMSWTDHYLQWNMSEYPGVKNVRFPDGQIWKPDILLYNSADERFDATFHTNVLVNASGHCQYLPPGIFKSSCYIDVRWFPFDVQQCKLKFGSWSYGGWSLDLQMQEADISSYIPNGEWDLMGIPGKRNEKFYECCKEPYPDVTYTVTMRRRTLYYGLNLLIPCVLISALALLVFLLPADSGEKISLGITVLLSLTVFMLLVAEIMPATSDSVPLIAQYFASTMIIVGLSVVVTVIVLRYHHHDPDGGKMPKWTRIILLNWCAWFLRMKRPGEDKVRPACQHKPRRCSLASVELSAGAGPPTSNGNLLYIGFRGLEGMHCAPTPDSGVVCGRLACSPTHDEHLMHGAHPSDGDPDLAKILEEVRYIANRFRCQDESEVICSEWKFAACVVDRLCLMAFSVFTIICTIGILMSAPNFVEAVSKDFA
Chain of Neuronal acetylcholine receptor subunit alpha-7 (Q05941 whole entry): as above

On to `C(#Cc1cc(C#CCCC[n+]2cccc(-c3ccccc3)c2)c(C#CCCC[n+]2cccc(-c3ccccc3)c2)cc1C#CCCC[n+]1cccc(-c2ccccc2)c1)CCC[n+]1cccc(-c2ccccc2)c1`, for which the results for the Activity in experiment [1] and in experiment [2] were 53% and 0.3%, respectively. Besides, the inhibition in experiment [3] was determined as 37%.

For `c1c(CCCCC[n+]2ccc3c(c2)CCCC3)c(CCCCC[n+]2ccc3c(c2)CCCC3)cc(CCCCC[n+]2ccc3c(c2)CCCC3)c1CCCCC[n+]1ccc2c(c1)CCCC2`, the figures for the Activity in experiment [1] and in experiment [2] were 27% and 0.9%, respectively. In addition, the inhibition in experiment [3] came to 27%.

`c1ccc2c[n+](CCCCCc3cc(CCCCC[n+]4ccc5ccccc5c4)c(CCCCC[n+]4ccc5ccccc5c4)cc3CCCCC[n+]3ccc4ccccc4c3)ccc2c1` registered an IC50 in experiment [4] of 56 nM. Further, the values for the Activity in experiment [1] and in experiment [2] were 24% and 6.5%, respectively. Besides, the inhibition in experiment [3] is 63%.

Regarding `Cc1cc[n+](CCCC#Cc2cc(C#CCCC[n+]3ccc(C)c(C)c3)c(C#CCCC[n+]3ccc(C)c(C)c3)cc2C#CCCC[n+]2ccc(C)c(C)c2)cc1C`, the results for the Activity in experiment [1] and in experiment [2] were 0.6% and 9.8%, respectively. Also, the inhibition in experiment [3] was 17%.

As for `OCCCc1ccc[n+](CCCC#Cc2cc(C#CCCC[n+]3cccc(CCCO)c3)c(C#CCCC[n+]3cccc(CCCO)c3)cc2C#CCCC[n+]2cccc(CCCO)c2)c1`, the Activity in experiment [1] worked out at 5.7%; in experiment [2], 0%. In experiment [3], this molecule displayed an inhibition of 41%.

In the case of `Cc1ccc[n+](CCCCCCCCCCCC[n+]2cccc(C)c2)c1`, the IC50 in experiment [4] was found to be 2 nM. The molecule also showed a Ki in experiment [5] greater than 100000 nM.

As for `C(#Cc1cc(C#CCCC[n+]2ccc3c(c2)CCCC3)c(C#CCCC[n+]2ccc3c(c2)CCCC3)cc1C#CCCC[n+]1ccc2c(c1)CCCC2)CCC[n+]1ccc2c(c1)CCCC2`, the Activity was determined as 17% in experiment [1] and 9.7% in experiment [2]. Besides, the inhibition in experiment [3] turned out to be 24%.

`Cc1cc[n+](CCCC#Cc2cc(C#CCCC[n+]3ccc(C)cc3)c(C#CCCC[n+]3ccc(C)cc3)cc2C#CCCC[n+]2ccc(C)cc2)cc1`: the Activity is 3% in experiment [1] and 24% in experiment [2]. The inhibition in experiment [3] was determined as 35%.

The molecule `Cc1ccc[n+](CCCC#Cc2cc(C#CCCC[n+]3cccc(C)c3)cc(C#CCCC[n+]3cccc(C)c3)c2)c1` displayed an IC50 in experiment [4] of 0.2 nM. For the same molecule, the Activity came out at 0% in experiment [1] and 10% in experiment [2]. This molecule came in with an inhibition in experiment [3] of 40%.

As to `c1ccc(Cc2ccc[n+](CCCCCc3cc(CCCCC[n+]4cccc(Cc5ccccc5)c4)c(CCCCC[n+]4cccc(Cc5ccccc5)c4)cc3CCCCC[n+]3cccc(Cc4ccccc4)c3)c2)cc1`, the concentration for half-maximal inhibition (IC50) in experiment [4] turned out to be 28 nM. Moreover, the Activity worked out at 16% in experiment [1] and 13% in experiment [2]. Also, the inhibition in experiment [3] amounted to 54%.

Turning to `OCCCc1ccc[n+](CCCCCc2cc(CCCCC[n+]3cccc(CCCO)c3)c(CCCCC[n+]3cccc(CCCO)c3)cc2CCCCC[n+]2cccc(CCCO)c2)c1`, in experiment [4], the half-inhibitory concentration (IC50) is 3.38 nM. The Activity in experiment [1] amounted to 20%; in experiment [2], 9.6%. In experiment [3], this molecule came in with an inhibition of 64%.

In the case of `CN1CCC[C@H]1c1ccc[n+](CCCCCc2cc(CCCCC[n+]3cccc([C@@H]4CCCN4C)c3)c(CCCCC[n+]3cccc([C@@H]4CCCN4C)c3)cc2CCCCC[n+]2cccc([C@@H]3CCCN3C)c2)c1`, the Activity in experiment [1] was found to be 26%; in experiment [2] it was 7.4%. In experiment [3], this molecule came in with an inhibition of 43%.

In the case of `Cc1cc(C)c[n+](CCCC#Cc2cc(C#CCCC[n+]3cc(C)cc(C)c3)c(C#CCCC[n+]3cc(C)cc(C)c3)cc2C#CCCC[n+]2cc(C)cc(C)c2)c1`, the Activity in experiment [1] was found to be 3.9%; in experiment [2], 0%. In experiment [3], this molecule yielded an inhibition of 12%.

In the case of `C(#Cc1cc(C#CCCC[n+]2cccc(Cc3ccccc3)c2)c(C#CCCC[n+]2cccc(Cc3ccccc3)c2)cc1C#CCCC[n+]1cccc(Cc2ccccc2)c1)CCC[n+]1cccc(Cc2ccccc2)c1`, the Activity in experiment [1] was 53%; in experiment [2], 2.9%. Moreover, in experiment [3], the inhibition is 17%.

`Cc1cc[n+](CCCCCc2cc(CCCCC[n+]3ccc(C)cc3)c(CCCCC[n+]3ccc(C)cc3)cc2CCCCC[n+]2ccc(C)cc2)cc1`: the figures for the Activity in experiment [1] and in experiment [2] were 8% and 12%, respectively. In experiment [3], this molecule came in with an inhibition of 46%.

For `Cc1cc[n+](CCCCCc2cc(CCCCC[n+]3ccc(C)c(C)c3)c(CCCCC[n+]3ccc(C)c(C)c3)cc2CCCCC[n+]2ccc(C)c(C)c2)cc1C`, the Activity in experiment [1] was determined as 18%; in experiment [2] it was 0.5%. In experiment [3], this molecule gave an inhibition of 36%.

In the case of `C(#Cc1cc(C#CCCC[n+]2ccc3ccccc3c2)c(C#CCCC[n+]2ccc3ccccc3c2)cc1C#CCCC[n+]1ccc2ccccc2c1)CCC[n+]1ccc2ccccc2c1`, the results for the Activity in experiment [1] and in experiment [2] were 4.9% and 0%, respectively. In experiment [3], this molecule yielded an inhibition of 39%.

As to `CN1CCC[C@H]1c1ccc[n+](CCCC#Cc2cc(C#CCCC[n+]3cccc([C@@H]4CCCN4C)c3)c(C#CCCC[n+]3cccc([C@@H]4CCCN4C)c3)cc2C#CCCC[n+]2cccc([C@@H]3CCCN3C)c2)c1`, the Activity in experiment [1] came to 15%; in experiment [2], 38%. In experiment [3], this molecule displayed an inhibition of 31%.

With `Cc1ccc[n+](CCCCCc2cc(CCCCC[n+]3cccc(C)c3)c(CCCCC[n+]3cccc(C)c3)cc2CCCCC[n+]2cccc(C)c2)c1`, the Activity in experiment [1] and in experiment [2] was 12% throughout. This molecule also had an inhibition in experiment [3] of 8%.

For the molecule `Cc1cc(C)c[n+](CCCCCc2cc(CCCCC[n+]3cc(C)cc(C)c3)c(CCCCC[n+]3cc(C)cc(C)c3)cc2CCCCC[n+]2cc(C)cc(C)c2)c1`, the Activity in experiment [1] was 15%; in experiment [2], 3.7%. Further, the inhibition in experiment [3] turned out to be 45%.

For `c1ccc(-c2ccc[n+](CCCCCc3cc(CCCCC[n+]4cccc(-c5ccccc5)c4)c(CCCCC[n+]4cccc(-c5ccccc5)c4)cc3CCCCC[n+]3cccc(-c4ccccc4)c3)c2)cc1`, the Activity in experiment [1] was found to be 33%; in experiment [2], 6.6%. This molecule returned an inhibition in experiment [3] of 19%.

Regarding `Cc1ccc[n+](CCCC#Cc2cc(C#CCCC[n+]3cccc(C)c3)c(C#CCCC[n+]3cccc(C)c3)cc2C#CCCC[n+]2cccc(C)c2)c1`, the values for the Activity in experiment [1] and in experiment [2] were 18% and 11%, respectively. This molecule had an inhibition in experiment [3] of 16%.
